Laboratory results reported in ChEMBL document CHEMBL1156036, “A class of novel N-(3S-1,2,3,4-tetrahydroisoquinoline-3-carbonyl)-L-amino acid derivatives: their synthesis, anti-thrombotic activity evaluation, and 3D QSAR analysis” (Eur J Med Chem, 2009).
Square brackets hold non-standard residues; d marks the D form. Peptide text beside a SMILES is read from it. Tic = O=C(O)[C@@H]1Cc2ccccc2CN1

Experiments:
Type in all cases: functional
[1] = Antiplatelet aggregatory activity in pig […] assessed as inhibition of ADP-induced platelet aggregation; details: Sus scrofa
Summary of the method: (§1)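 Pig blood spun 1000g 10 min for platelet-rich plasma, then 1500g 10 min for platelet-poor plasma; platelets adjusted to 2×10^8/ml with autologous PPP. Test agent in NS (final 100 to 0.001 μM) added to 0.5 ml plasma, then inducer in NS: PAF 0.1 μM, ADP 10 μM, AA 350 μM or thrombin 0.1 U/ml (final). Optical aggregometry, 37 °C, 5 min, six tubes.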

[2] = Antiplatelet aggregatory activity in pig […] assessed as inhibition of arachidonic acid-induced platelet aggregation; details: Sus scrofa; summary of the method: as §1
[3] = Antiplatelet aggregatory activity in pig […] assessed as inhibition of platelet-activating factor-induced platelet aggregation; details: Sus scrofa; summary of the method: as §1
[4] = Antiplatelet aggregatory activity in pig […] assessed as inhibition of thrombin-induced platelet aggregation; details: Sus scrofa; summary of the method: as §1
[5] = tested on: Rattus norvegicus; assay: Antithrombotic activity in Wistar rat assessed as reduction of wet thrombus weight at 15 umol/kg, iv after 15 mins
Summary of the method: (§2)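 Male Wistar rats, 250-300 g, given agent dissolved in NS (kept on ice) intravenously; Aspirin 15 μmol/kg as reference, NS as vehicle. Pentobarbital sodium 80.0 mg/kg i.p. Arteriovenous shunt from right carotid artery to left jugular vein via polyethylene tube containing a thread; blood flowed 15 min; wet thrombus weighed, n = 12, mean ± SD.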

[6] = tested on: Rattus norvegicus; assay: Antithrombotic activity in Wistar rat assessed as reduction of wet thrombus weight at 15 umol/kg, po after 15 mins
[7] = tested on: Rattus norvegicus; assay: Antithrombotic activity in Wistar rat assessed as reduction of wet thrombus weight at 5 umol/kg, iv after 15 mins; summary of the method: as §2

SMILES	IC50 [1] [µM]	IC50 [2] [µM]	IC50 [3] [µM]	IC50 [4] [µM]	Activity [5] [mg]	Activity [6] [mg]	Activity [7] [mg]
O=C(O)[C@@H]1Cc2ccccc2CN1	0.552	0.452	0.96	0.881	21.52	23.88	–
C[C@H](N)C(=O)N1Cc2ccccc2C[C@H]1C(=O)O (H-Ala-[Tic]-OH)	0.651	0.452	0.945	0.741	–	–	20.3
N=C(N)NCCC[C@H](N)C(=O)N1Cc2ccccc2C[C@H]1C(=O)O (H-Arg-[Tic]-OH)	0.21	0.298	0.517	0.565	–	–	20.06
NC(=O)C[C@H](N)C(=O)N1Cc2ccccc2C[C@H]1C(=O)O (H-Asn-[Tic]-OH)	0.534	0.43	0.36	0.495	–	–	22.66
N[C@@H](CC(=O)O)C(=O)N1Cc2ccccc2C[C@H]1C(=O)O (H-Asp-[Tic]-OH)	0.345	0.344	0.383	–	–	–	20.3
NC(=O)CC[C@H](N)C(=O)N1Cc2ccccc2C[C@H]1C(=O)O (H-Gln-[Tic]-OH)	0.302	0.407	0.392	0.555	–	–	21.3
N[C@@H](CCC(=O)O)C(=O)N1Cc2ccccc2C[C@H]1C(=O)O (H-Glu-[Tic]-OH)	0.494	0.369	0.544	0.589	–	–	20.87
NCC(=O)N1Cc2ccccc2C[C@H]1C(=O)O (H-Gly-[Tic]-OH)	0.365	0.44	0.875	0.761	–	–	21.17
N[C@@H](Cc1c[nH]cn1)C(=O)N1Cc2ccccc2C[C@H]1C(=O)O (H-His-[Tic]-OH)	0.324	0.351	0.67	0.684	–	–	21.78
CC[C@H](C)[C@H](N)C(=O)N1Cc2ccccc2C[C@H]1C(=O)O (H-Ile-[Tic]-OH)	0.315	0.238	0.831	0.674	–	–	21.14
CC(C)C[C@H](N)C(=O)N1Cc2ccccc2C[C@H]1C(=O)O (H-Leu-[Tic]-OH)	0.336	0.573	0.891	0.73	–	–	19.12
NCCCC[C@H](N)C(=O)N1Cc2ccccc2C[C@H]1C(=O)O (H-Lys-[Tic]-OH)	0.323	0.521	0.472	0.829	–	–	21.31
CSCC[C@H](N)C(=O)N1Cc2ccccc2C[C@H]1C(=O)O (H-Met-[Tic]-OH)	0.265	0.382	0.409	–	–	–	19.56
N[C@@H](Cc1ccccc1)C(=O)N1Cc2ccccc2C[C@H]1C(=O)O (H-Phe-[Tic]-OH)	0.37	0.666	–	0.851	–	–	22.23
O=C(O)[C@@H]1Cc2ccccc2CN1C(=O)[C@@H]1CCCN1 (H-Pro-[Tic]-OH)	0.373	0.526	–	0.59	–	–	21.09
N[C@@H](CO)C(=O)N1Cc2ccccc2C[C@H]1C(=O)O (H-Ser-[Tic]-OH)	0.103	0.572	0.267	0.498	–	–	18
C[C@@H](O)[C@H](N)C(=O)N1Cc2ccccc2C[C@H]1C(=O)O (H-Thr-[Tic]-OH)	0.24	0.215	0.404	0.879	–	–	20.73
N[C@@H](Cc1ccc(O)cc1)C(=O)N1Cc2ccccc2C[C@H]1C(=O)O (H-Tyr-[Tic]-OH)	–	0.535	0.668	0.736	–	–	20.92
CC(C)[C@H](N)C(=O)N1Cc2ccccc2C[C@H]1C(=O)O (H-Val-[Tic]-OH)	0.389	0.423	0.632	0.653	–	–	20.12
